Experimental data taken from ChEMBL document CHEMBL4513216, “Probing the Open Global Health Chemical Diversity Library for Multistage-Active Starting Points for Next-Generation Antimalarials” (ACS Infect Dis, 2020).

Assay: Toxicity liver stage against HepG2, at 10uM
Assay type: cell-based
Set-up: test concentration 10 uM, cell line HepG2-A16-CD81EGFP
Details: human, HepG2-A16-CD81EGFP cells; read-out: INHIBITION
Outline: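 Uninfected HepG2-A16-CD81EGFP cells, 3 × 10^3 per well, 1536-well, plated on prespotted compound at 10 μM final, parasite-free screening media added to match infected plates; puromycin 10 μM positive, DMSO 0.5% negative; run in parallel with 48 h PbLuc assay at 37 °C, 5% CO2; viability by CellTiter-Glo luminescence, normalized to controls.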

| Structure (SMILES) | cytotoxicity at 10 µM [%] |
| --- | --- |
| O=C(NC1CCCC1)O[C@H]1COCCN(c2nc3ccccc3o2)C1 | -3.51 |
| FC(F)(F)c1ccc2[nH]c([C@H]3CCNC3)nc2c1 | 2.91 |
| COc1ccc2cnn(CC(=O)NC3CCCCC3)c(=O)c2c1OC | -2.49 |
| CC(C)CCn1cc(C(=O)NC2CCS(=O)(=O)C2)c2ccccc2c1=O (stereo not given) | -3.68 |
| CSCCC(C)(O)CNS(=O)(=O)Cc1ccc(F)cc1 (stereo not given) | -5.95 |
| Cc1noc(C)c1S(=O)(=O)N1CCC(Oc2cnccn2)CC1 | 4.95 |
| O=S(=O)(NCCNc1ccc(-n2cccc2)nn1)c1ccccc1 | -0.426 |
| O=S(=O)(Cc1ccccc1)NCCNc1ccc(-n2cccc2)nn1 | 10.8 |
| CSc1ccc(C(O)CNS(=O)(=O)C2CC2)cc1 (stereo not given) | -0.608 |
| Cc1sc(CN)nc1-c1ccc(Cl)cc1Cl | -1.14 |
| Cc1ccc(-c2[nH][nH]c(=O)c2CCN)cc1 | 6.03 |
| COc1ccc(NC(=O)Cn2cc(-c3ccccc3)ncc2=O)cn1 | -4.73 |
| Cc1cnc(N2C(=O)CSC2c2ccc(F)cc2)s1 (stereo not given) | -2.92 |
| Nc1nnc(C2CC(=O)N(c3ccccc3)C2)s1 (stereo not given) | 4.23 |
| NC(=O)c1c(-c2ccc(Cl)cc2Cl)csc1NC(=O)CCC(=O)O | 8.32 |
| CC(C)C(=O)Nc1cc(C(=O)NC2CC(C)(C)NC(C)(C)C2)nn1C | -7.04 |
| CSc1cccc(NC(C)C(=O)Nc2nccs2)c1 (stereo not given) | 3.05 |
| CNc1[nH]nc(N)c1C(=O)Nc1ccc(OC)cc1 | 14.8 |
| Cc1ccc(C2CN(C(=O)c3ccn(C)c(=O)c3)CCO2)nc1 (stereo not given) | -17 |
| O=C(c1cccnc1)N1CCCC(c2ncncc2-c2ccncc2)C1 (stereo not given) | -23.4 |
| Cc1ccc(CC(=O)N2CCCC(c3n[nH]c4nccnc34)C2)cc1 (stereo not given) | -22.2 |
| Cc1ccc(S(=O)(=O)N2C[C@@H]3C[C@@H](NC(=O)C(C)(C)C)[C@@H]3C2)cc1 | -3.81 |

| Structure (SMILES) | cytotoxicity at 10 µM [%] |
| --- | --- |
| CC(C)C(C(=O)O)c1cccc(Cl)c1 (stereo not given) | -12.8 |
| CNS(=O)(=O)c1cc(C(=O)N2CCCCCC2CC(C)C)co1 (stereo not given) | 11.2 |
| O=C(NCC1SCCc2ccccc21)c1cscn1 (stereo not given) | -1.88 |
| Cc1nc(CC(=O)N2c3ccccc3OCC2C)cs1 (stereo not given) | -6.53 |
| CN(Cc1ccc(F)cc1)Cc1cc2c(cc1Br)OCCO2 | -138 |
| Cc1ccc(F)c(S(=O)(=O)NCCc2nnc[nH]2)c1 | 3.16 |
| Cn1cc(C(=O)NCc2ccc(OC3CCCCC3)nc2)ccc1=O | 28.8 |
| COc1ccc(C2CCCN2C(=O)c2ccc(=O)n(C)c2)cc1OC (stereo not given) | 11.3 |
| CCOC(=O)CCCN1CCCC(C(=O)Nc2ccc(Cl)cn2)C1 (stereo not given) | 2.69 |
| Cc1cnc(CN2CCCC(c3nc4ccccc4n3C(C)C)C2)o1 (stereo not given) | -8.14 |
| Cc1cc(C)c2c(c1)C(NCc1nnc3n1CCC3)CCCO2 (stereo not given) | -0.117 |
| O=C(c1cccnc1-n1cncn1)N1CCN(C2CCCC2)CC1 | 8.7 |
| CC(C)OCCOCc1cccc(NC(=O)NCC(=O)N(C)C)c1 | -5.53 |
| Cn1cnc2c1CCN(Cc1nc(-c3ccco3)no1)C2 | 0.887 |
| CCn1c(CNC(=O)Nc2nc(C)c(C)o2)nc2ccccc21 | -5.3 |
| Cc1noc(CCNS(=O)(=O)N2CCCC2c2ccco2)n1 (stereo not given) | -6.43 |
| COc1cccc2c1N(C(=O)c1ccc(C)nc1)CCC2 | 1.36 |
| CNS(=O)(=O)c1ccc(CNC(=O)N(C)C(C)COC)cc1 (stereo not given) | -5.12 |
| CN(CC(=O)N(C)C1CCCCC1)Cc1nc2ccccc2c(=O)[nH]1 | 2.26 |
| Cc1ccccc1OCCC(=O)OC(C)C(=O)Nc1sccc1C(N)=O (stereo not given) | 19.4 |
| c1cc2c(cc1C1CCCN1Cc1nnnn1C1CC1)OCCO2 (stereo not given) | -25.7 |
| CC(C)C(=O)N1CC[C@H]2N(C)CC[C@@]2(C(=O)Nc2ccccc2)CC1 | -107 |

| Structure (SMILES) | cytotoxicity at 10 µM [%] |
| --- | --- |
| CCN1CCO[C@@H]2CN(C(=O)NCc3ccccc3)CC[C@@H]2C1 | -117 |
| CN1C(=O)CC(c2ccccc2)C12CCN(c1ncc(F)cn1)CC2 (stereo not given) | -108 |
| COCC(=O)NCc1cc(=O)n2c(n1)CN(Cc1nccs1)CCC2 | -107 |
| CS(=O)(=O)NCc1nnc2n1CCN(Cc1cccnc1)C2 | -70.9 |
| c1cnc(NCC2Cn3nnc(-c4ccsc4)c3CO2)nc1 (stereo not given) | -73.3 |
| COCCc1noc(CN2CC(Cc3ccccc3)CC2=O)n1 (stereo not given) | -7.11 |
| NC(=O)c1noc(Cn2ncc3ccccc3c2=O)n1 | -1.26 |
| O=C(NCCc1csc(-c2cccnc2)n1)c1cnn2c1CCCC2 | 3.41 |
| CCc1[nH]c2c(CNc3cncc(C(=O)OC)n3)cc(C)cc2c1C | 1.85 |
| CCn1nc(C(C)C)cc1C(=O)NCC1CCCN(c2ccccn2)C1 (stereo not given) | 5.65 |
| Cc1cc(F)ccc1OC1(C(=O)O)CCN(Cc2nccn2C)CC1 | 0.334 |
| CCCOCCN1CCc2[nH]c(-c3ccccc3)nc2C1 | -124 |
| CSc1ncc(C(=O)N2CCN(c3ccccc3C)CC2C)cn1 (stereo not given) | 0.642 |
| Cc1noc(C)c1CC(=O)N1CCCC(Cn2ccnc2C)C1 (stereo not given) | -3.6 |
| Cc1cc(N2CCC3(CCCN(C4CCOCC4)C3=O)C2)ccn1 (stereo not given) | -134 |
| Cc1cc(CN(C)C2CCN(c3cccc(-c4cscn4)c3)CC2)on1 | -0.371 |
| Cc1nc(C)c(C)c(NCc2cnn3cccnc23)n1 | 15.5 |
| O=c1cnc2ccccc2n1CCCn1cccn1 | -26.4 |
| CC(=O)N1CCc2c(nc(N(C)C)nc2NCCC2CCCCO2)C1 (stereo not given) | 5.22 |
| O=C(Cn1ccnc1)N1CCCC(OCc2cccnc2)C1 (stereo not given) | 2.03 |
| COc1ccc(CCC(C)Nc2cccc(SC)c2)cc1 (stereo not given) | -1.11 |
| Cc1nc(CN(C)Cc2cn[nH]c2-c2ccc(F)cc2)c[nH]1 | -17.8 |

| Structure (SMILES) | cytotoxicity at 10 µM [%] |
| --- | --- |
| O=C(NCc1nnnn1-c1ccccc1)c1ccc(C2CCCO2)s1 (stereo not given) | 0.363 |
| Cc1nonc1C1CCCN1C(=O)c1cc2n(n1)CCCNC2 (stereo not given) | -7.73 |
| Cc1nnsc1C(=O)NCc1cccnc1N(C)Cc1ccccc1 | -6.91 |
| CSc1ccccc1C(=O)N1C[C@@H](N(C)C)[C@H](c2ccc(C)cc2)C1 | -7.02 |
| CS(=O)(=O)N1CCOC(CNC(=O)c2cccc(C#N)c2)C1 (stereo not given) | -5.69 |
| O=C(c1ccc(Cl)s1)N1CCCn2nc(CN3CC[C@H](F)C3)cc2C1 | -1.44 |
| Cc1ccc(C(=O)N2CC(C)(C)[C@@](C)(O)C2)cc1N1CCNC1=O | -2.76 |
| CCOc1ccnc(N[C@@H](Cc2ccccc2)C(N)=O)n1 | 10.7 |
| Cc1cccc(C)c1-c1cc(NCCO)nc2[nH]ccc12 | 52.4 |
| CCn1c(CC2CCNCC2)nn(Cc2ccc(C(=O)NC)o2)c1=O | 9.17 |
| CCc1c(C)nc(C)nc1N1C[C@@H](CN(C)C)[C@@H](CO)C1 | -0.247 |
| CCN1CC(C(=O)NCCn2cccc2)CCC1=O (stereo not given) | -1.64 |
| O=C1CN(Cc2ccc(-c3ccccc3C(=O)O)cc2)CCN1 | -1.88 |
| COc1ccc(-c2nnc(CN3CCCC3Cn3cncn3)o2)cc1 (stereo not given) | 3.02 |
| CCOc1cccc(CNC(=O)N2CCC(Cc3cnn(C)c3)C2)c1 (stereo not given) | -3.16 |
| CC(C)COC(C)C(=O)NCc1ccc(-n2cncn2)nc1 (stereo not given) | -5.65 |
| Cc1ccccc1C1(C(=O)NCCN2CCCC2)CCOCC1 | -7.54 |
| O=C(Cc1ccccc1Cl)N1CCCC(n2cncn2)C1 (stereo not given) | -11.1 |
| CCn1cc(CN2CCCN(C(=O)Cc3cccs3)CC2)cn1 | -2.76 |
| CS(=O)(=O)c1ccc(C(O)CN2CCC(c3ccn[nH]3)CC2)cc1 (stereo not given) | -12.1 |
| Cc1cc(C)n(CC2CCCN2C(=O)c2cc[nH]n2)n1 (stereo not given) | -3.8 |
| COc1ncccc1NC(=O)NCC(O)c1ccc(F)cc1F (stereo not given) | 30.9 |

| Structure (SMILES) | cytotoxicity at 10 µM [%] |
| --- | --- |
| O=C(CCOCc1ccccc1)N1CCCC1c1noc(C2CC2)n1 (stereo not given) | -4.74 |
| CCc1nccn1C1CCCN(C(=O)c2cnn(C)c2C2CC2)C1 (stereo not given) | -12.8 |
| COc1ccc(-n2ccc(C(=O)NCCN3CCCCC3C)n2)cc1 (stereo not given) | -8.43 |
| CCN1CCC2(CC1)OCCN2C(=O)c1ccc(OC)c(Cl)c1 | 9.55 |
| COc1ccc(C(C)N(C)Cc2c(C3CC3)[nH]c3ncccc23)cc1 (stereo not given) | -2.45 |
| CCn1ncc2c1CN(C(=O)c1cscn1)CC2COC (stereo not given) | -79.1 |
| Fc1cnc(N2C[C@@H](OCC3CCOCC3)[C@H]3OCCC[C@H]32)nc1 | 10.5 |
| Cc1occc1C(=O)N1Cc2nccn2CC(CN(C)C)C1 (stereo not given) | -97.7 |
| CCN1C[C@H]2C3(CCN(S(C)(=O)=O)CC3)CC[C@@]2(C(=O)N(C)C)C1 | -107 |
| Cc1cc(CN2C[C@@H]3COC[C@]3(CNC(=O)N(C)C)C2)no1 | -71.4 |
| Cc1sc(Br)cc1S(=O)(=O)NCCN | -6.69 |
| Cc1oncc1C(=O)N1CCOCC2(CCN(c3ccccn3)C2)C1 (stereo not given) | -68.3 |
| O=C(O)CN1CCCC2(CCN2Cc2cccc(F)c2)C1 (stereo not given) | -108 |
| O=C(c1ccccc1F)N1CCC2(CC1)CC(N1CCCC1)CO2 (stereo not given) | -120 |
| Cc1cc(CN2C[C@@H]3COC[C@H](C(=O)N4CCCCO4)[C@@H]3C2)oc1C | -74.1 |
| Cc1ccc(N2CCO[C@H]3CN(CC4CC4)C[C@H]32)nn1 | -7.93 |
| CNC(=O)CC1CC2(CCN(CC3CC3)CC2)Oc2ccccc21 (stereo not given) | -0.0368 |
| c1cncc(CN2CC[C@H]3O[C@@H](COCC4CC4)CC[C@H]32)c1 | 2.19 |
| CC(C)c1nc(C(=O)N2C[C@@H]3CC[C@H]2CN(C2CCOCC2)C3)cs1 | 5.31 |
| O=C(Nc1ccccc1)N1C2CCC(O)(CC2)C1CO (stereo not given) | -5.2 |
| CCc1cc(N[C@@H]2C[C@@H]3CC[C@H]2C3)n2nccc2n1 | -2.24 |
| Cc1noc(C)c1CN1C(=O)[C@@H]2CC[C@H]1CN(C(=O)c1cscn1)C2 | -10.6 |
